Test results from ChEMBL document CHEMBL1138612, “Inhibition of monoamine oxidase by (E)-styrylisatin analogues” (Bioorg Med Chem Lett, 2009).

Tests used:
[1] = biological target: T1, Amine oxidase [flavin-containing] A (Homo sapiens, UniProt P21397); test: Inhibition of recombinant wild-type MAOA from human liver expressed in Pichia pastoris
T1 sequence (P21397 whole entry): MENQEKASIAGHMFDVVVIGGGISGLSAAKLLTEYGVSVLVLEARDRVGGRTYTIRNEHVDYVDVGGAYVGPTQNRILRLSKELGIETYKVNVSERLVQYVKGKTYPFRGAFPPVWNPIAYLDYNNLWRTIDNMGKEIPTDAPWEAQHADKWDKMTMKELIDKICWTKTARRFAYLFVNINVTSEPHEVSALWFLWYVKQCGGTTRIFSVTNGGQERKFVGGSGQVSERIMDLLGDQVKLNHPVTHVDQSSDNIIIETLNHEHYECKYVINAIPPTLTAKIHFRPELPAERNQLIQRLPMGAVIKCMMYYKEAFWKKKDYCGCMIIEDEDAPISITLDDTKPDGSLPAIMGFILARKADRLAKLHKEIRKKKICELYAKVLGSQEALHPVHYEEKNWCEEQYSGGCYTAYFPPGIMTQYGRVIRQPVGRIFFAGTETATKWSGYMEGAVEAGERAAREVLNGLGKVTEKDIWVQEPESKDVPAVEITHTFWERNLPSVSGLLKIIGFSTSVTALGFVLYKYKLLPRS

[2] = Inhibition of baboon liver MAOB; parameters: species or system Papio hamadryas
Method in brief: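 Baboon liver mitochondrial fractions as MAO-B source, with MMTP as substrate. IC50 from means ± SEM of duplicate determinations. Reversibility was tested by preincubating inhibitor (40 nM) with the mitochondria for 0, 15, 30 and 60 min.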

[3] = biological target: T2, Amine oxidase [flavin-containing] B (Homo sapiens, UniProt P27338); test: Inhibition of recombinant wild-type MAOB from human liver expressed in Pichia pastoris
T2 sequence (P27338 whole entry): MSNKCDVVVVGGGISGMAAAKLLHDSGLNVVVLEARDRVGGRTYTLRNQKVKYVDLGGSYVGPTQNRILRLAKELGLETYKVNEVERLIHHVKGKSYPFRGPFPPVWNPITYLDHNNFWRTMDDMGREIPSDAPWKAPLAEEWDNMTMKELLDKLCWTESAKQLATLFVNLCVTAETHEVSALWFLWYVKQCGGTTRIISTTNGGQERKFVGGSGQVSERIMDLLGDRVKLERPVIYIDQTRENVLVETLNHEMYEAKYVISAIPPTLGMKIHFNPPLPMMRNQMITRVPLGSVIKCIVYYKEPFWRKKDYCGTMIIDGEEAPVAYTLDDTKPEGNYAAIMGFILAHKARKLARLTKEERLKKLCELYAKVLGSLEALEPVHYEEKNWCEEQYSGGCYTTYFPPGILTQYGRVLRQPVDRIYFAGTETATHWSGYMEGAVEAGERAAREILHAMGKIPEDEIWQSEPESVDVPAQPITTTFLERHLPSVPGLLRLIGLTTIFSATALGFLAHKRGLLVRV

[4] = organism: Homo sapiens; test: Selectivity ratio of Ki for recombinant wild-type MAOA from human liver to Ki for recombinant wild-type MAOB from human liver
Method in brief: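 Substrates were p-CF3-benzylamine for MAO-A (243 nm) and benzylamine for MAO-B (250 nm), six concentrations 50–3000 µM, three inhibitor levels. Ki from apparent Km versus inhibitor; selectivity = Ki(MAO-A)/Ki(MAO-B).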

[5] = Inhibition of human MAOB […] mutant

Row | SMILES | Ki [1] [nM] | IC50 [2] [nM] | Ki [3] [nM] | Ratio Ki [4] | Ki [5] [µM]
1 | O=C1Nc2ccc(/C=C/c3cccc(F)c3)cc2C1=O | 2200 |  |  |  | 
2 | O=C1Nc2ccc(/C=C/c3ccccc3)cc2C1=O | 780 | 41.7 | 310 | 5 | 1.1
3 | O=C1Nc2ccc(/C=C/c3cccc(Cl)c3)cc2C1=O | 5600 | 20.7 | 1400 | 2.5 | 12.5
